From PubChem
Shown are actives, neighbours in structure and some others; about 3.5% of the full set was active somewhere.
ABCB1 block = ABCB1 efflux pump inhibitors, primary screen, cell-based, multiplex, flow cytometry, ABCG2 counter-screen; inhibition, % at 6.6 µM; CCRF-Adr cells, JC-1 efflux; 0.067% of 190,000 active; AID 1326, 2008; in the data active means inhibition above about 40%;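 further: 0% = vehicle and 100% = reference inhibitor; higher value means more JC-1 retained so stronger ABCB1 efflux block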
WT yeast gro inh = growth inhibition of WT strain, primary screen, mitochondrial fusion inhibitor project, WT and mutant strains, chemical genetic. mitochondrial fusion phenotypic screen. 2.1% of 190,000 active. inhibition, % at 10 µM. AID 1362, 2008; in the data active means inhibition above about 58%; tested in S. cerevisiae
ABCG2 inh = ABCG2 efflux pump inhibitors, primary screen, multiplex with ABCB1, IgMXP3 cells, flow cytometry. JC-1 efflux. inhibition, % at 6.6 µM. 0.1% of 190,000 active. AID 1325, 2008;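 active means inhibition above 80%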;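 further: 0% = DMSO and 100% = nicardipine control wells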
Target sequence (Q9UNQ0 whole entry, looked up): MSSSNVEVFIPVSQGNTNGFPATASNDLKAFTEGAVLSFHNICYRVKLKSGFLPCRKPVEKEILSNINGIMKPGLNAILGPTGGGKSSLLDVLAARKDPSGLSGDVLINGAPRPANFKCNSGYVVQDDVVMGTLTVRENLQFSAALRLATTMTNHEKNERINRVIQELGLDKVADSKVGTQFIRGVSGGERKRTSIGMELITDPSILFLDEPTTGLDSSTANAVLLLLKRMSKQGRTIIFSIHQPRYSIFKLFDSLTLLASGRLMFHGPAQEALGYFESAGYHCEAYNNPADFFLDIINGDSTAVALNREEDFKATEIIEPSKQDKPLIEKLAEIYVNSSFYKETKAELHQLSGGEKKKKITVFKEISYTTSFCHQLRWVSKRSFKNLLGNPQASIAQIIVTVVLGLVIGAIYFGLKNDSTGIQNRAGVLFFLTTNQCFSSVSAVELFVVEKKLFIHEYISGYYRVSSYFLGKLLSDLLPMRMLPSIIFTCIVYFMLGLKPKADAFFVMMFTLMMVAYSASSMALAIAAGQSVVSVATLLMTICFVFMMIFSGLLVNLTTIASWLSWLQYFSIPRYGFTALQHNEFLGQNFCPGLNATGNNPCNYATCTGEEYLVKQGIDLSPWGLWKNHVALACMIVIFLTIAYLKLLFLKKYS
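Test system: IgMXP3 cells (ABCG2) mixed with DDAO far-red-labelled CCRF-Adr cells (ABCB1). Reagent: JC-1 transporter substrate. Compound dosing: single test compound dose, 6.6 µM final. Times: 10 min compound exposure, 25 °C. Detection: flow cytometry of retained JC-1 fluorescence. Read-out basis: efflux inhibition in percent versus controls. Controls: nicardipine and DMSO wells.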
MEKK3 PB1 HTS = modulators of MEKK3-MEK5 PB1 binding, primary screen, biochemical, wildtype MEKK3, multiplex bead flow cytometry, Alexa488-MEK5; Mitogen-activated protein kinase kinase kinase 3 (Homo sapiens), Q99759; bead-based flow cytometry, Alexa488-MEK5 binding to MEKK3; actives lie on both sides; 0 = blocked by unlabeled MEK5, 100 = vehicle; binding response (% of control), % at 10 µM; 1.4% of 290,000 active;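 active means binding response more than 3 SD above or below the average of its plate-row segment, actives on both sides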;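 further: Alexa488 bead fluorescence after subtracting the streptavidin-only scavenger bead signal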
MEKK2wt PB1 HTS = modulators of MEK5 binding to wildtype MEKK2, primary screen, biochemical, multiplex bead flow cytometry, Alexa488-MEK5. AID 1531, 2009. binding response (% of control), % at 10 µM. 1.1% of 290,000 active. Alexa488-MEK5 binding to MEKK2 WT; actives lie on both sides; in the data active means binding response below about 67% or above about 130%
MEKK2 mut-MEK5 = MEK5 binding signal on mutant MEKK2 PB1, primary screen, biochemical, multiplex bead flow cytometry, Alexa488-MEK5; Alexa488-MEK5 binding to MEKK2 mutant; percent response, % at 10 µM; 0.35% of 290,000 active; AID 1530, 2009; in the data active means percent response above about 24%, passing the limit was not always enough
An asterisk follows results filed as active; . = not tested or not shown; [ ] = another dose, or the depositor's remark.

SMILES | ABCB1 block | WT yeast gro inh | ABCG2 inh | MEKK3 PB1 HTS | MEKK2wt PB1 HTS | MEKK2 mut-MEK5
Cc1onc(-c2ccccc2Cl)c1C(=O)Nc1nnc(-c2cccc([N+](=O)[O-])c2)s1 | 1.5 | 63.9* | 4.3 | 116.0 | 112.0 | 11.0
CC(C)(C)c1ccc(S(=O)(=O)Nc2ccccn2)cc1 | 1.4 | 7.8 | 6.1 | 103.0 | 101.0 | -2.0
CC(=O)N1CCCC1(C(=O)O)c1ccccc1 (configuration not stated) | . | . | . | 100.0 | -3.0* | 2.0
O=C(/C=C/c1ccc2c(c1)OCO2)c1cccnc1 | . | . | . | 106.0 | 105.0 | 3.0
CCOc1cc(C(=O)N2CCOCC2)ccc1OCc1ccccc1 | 5.0 | -4.5 | 12.3 | 107.0 | 108.0 | 16.0
C=CCc1ccc(O)c(-c2cc(CC=C)ccc2O)c1 | 0.2 | 73.6* | -1.2 | 99.0 | 93.0 | -3.0
C=CCn1cc(CN2CCC(C(=O)Nc3cccc(-c4cccc(F)c4)c3)CC2)c(C)n1 | . | . | . | 105.0 | 135.0* | 16.0
CCOC(=O)c1ccc(N2C=C(C(=O)OC)C(c3cccc(O)c3)C(C(=O)OC)=C2)cc1 | . | . | . | 97.0 | 97.0 | 0.0
Cc1ccccc1CN(C)CC(=O)Nc1ccccc1-c1ccccc1 | 1.3 | 78.9* | 6.4 | 98.0 | 94.0 | 1.0
Cc1cc(Oc2cnn(C(C)(C)C)c(=O)c2Cl)cc(C(C)C)c1 | 0.8 | 67.3* | 7.5 | 107.0 | 104.0 | 3.0
CCOC(=O)c1[nH]c(C)c(C(=O)NCc2cccnc2)c1C | -0.2 | -6.4 | -0.1 | 102.0 | 103.0 | 4.0
Nc1ccc(C(=O)NC23CC4CC(CC(C4)C2)C3)cc1 | . | . | . | 98.0 | 99.0 | 3.0
NNC(=O)c1csc(CS(=O)(=O)c2ccc(Cl)cc2)n1 | . | . | . | 103.0 | 98.0 | 2.0
CC/C(=N\NC(=S)Nc1cccc(C)c1)c1ccccc1 | 0.0 | 71.2* | 8.3 | 95.0 | 92.0 | -8.0
Cc1cc(NC(=S)N(Cc2ccc(Br)cc2)Cc2ccc(C(=O)O)cc2)ccc1Cl | -0.1 | 70.4* | -0.1 | 102.0 | 99.0 | -4.0
COc1ccc(-c2nnn(CC(=O)N(CC(=O)NC3CCCC3)c3ccccc3F)n2)cc1OC | . | . | . | 105.0 | 106.0 | 1.0
C=CCOc1c(Br)cc(/C=N/O)cc1OCC | -0.2 | -5.7 | 12.0 | 98.0 | 101.0 | -2.0
CCOc1cc(/C=C/C(=O)Nc2ccc(C(=O)NCCN(CC)CC)cc2)ccc1OCC(C)C | -1.4 | -4.8 | -2.9 | 122.0 | 138.0* | 4.0
Cc1ccc(OCC(=O)c2ccc3c(c2)CCCC3)cc1C | 0.3 | 58.5* | 1.4 | 106.0 | 105.0 | 2.0
Nc1nnc(-c2cc3ccccc3oc2=O)s1 | 0.4 | -3.7 | 3.7 | 104.0 | 105.0 | 5.0
O=C(Nc1ccccc1)c1ccccc1Oc1ccc(C(F)(F)F)cc1[N+](=O)[O-] | 2.7 | 29.6 | 26.3 | 101.0 | 100.0 | 1.0
N#CC(C#N)=C(Nc1ccc(F)cc1)SCc1cccc(F)c1 | -0.2 | 53.2 | 11.4 | 3.0*[inhibitor] | 4.0*[inhibitor] | -16.0
Cc1ccc(-n2cc(-c3ccccc3)c3c(N4CCOCC4)ncnc32)cc1 | 1.4 | 71.5* | 5.1 | 96.0 | 91.0 | -6.0
CSC(=S)N/N=C(\C)c1ccc(Br)cc1 | 0.7 | 67.7* | 10.9 | 97.0 | 97.0 | 1.0
CCOC(=O)C1=C(C)Nc2ccccc2N=C1N | -0.4 | -3.5 | -0.2 | 100.0 | 98.0 | 0.0
SMILES | ABCB1 block | WT yeast gro inh | ABCG2 inh | MEKK3 PB1 HTS | MEKK2wt PB1 HTS | MEKK2 mut-MEK5
O=C(Nc1ccccc1)C1CC2CCC1C2 (configuration not stated) | . | . | . | 97.0 | 100.0 | -1.0
Cc1ccc(S(=O)(=O)C2(C(=O)N(C)C3CCCCC3)CC2)cc1 | 0.6 | 21.6 | 0.7 | 109.0 | 111.0 | 5.0
CCN(CC)c1ccc(/C=C/c2cc(-c3ccccc3)c3ccccc3n2)cc1 | . | . | . | 74.0*[inhibitor] | 93.0 | 2.0
Cn1cc(CN2CCN(Cc3ccccc3)C(CCO)C2)c(-c2ccccc2)n1 (configuration not stated) | 0.8 | -6.1 | 0.9 | 100.0 | 99.0 | -9.0
Cn1c(=O)c2c(nc(N3CCCCCC3)n2Cc2cccc3ccccc23)n(C)c1=O | 0.0 | 80.8* | 0.1 | . | . | .
CC(C)(C)c1ccc(OCC(=O)N2CCCCCC2)c(Br)c1 | 0.2 | 67.6* | 7.1 | 73.0 | 79.0 | -7.0
Cn1c(/C=C/N2CCOCC2)c(C(=O)c2ccc(Br)cc2)c(=O)n(C)c1=O | 1.4 | 76.9* | 19.8 | 100.0 | 98.0 | 2.0
O=C(CS(=O)(=O)c1ccc2ccccc2c1)N1CCCCCC1 | 0.6 | -2.0 | 2.0 | 107.0 | 96.0 | -9.0
Cc1ccc(C(=O)CC(=O)c2cc(Cl)ccc2O)cc1 | 0.1 | 62.0* | 3.9 | 99.0 | 97.0 | 3.0
CC(=O)N1CCOc2ccc(S(=O)(=O)N(C)c3cccc(C)c3)cc21 | . | . | . | 100.0 | 98.0 | 2.0
O=C(N/N=C/c1ccccn1)c1[nH]c2ccc([N+](=O)[O-])cc2c1-c1ccccc1 | 0.1 | 64.6* | -1.1 | 62.0 | 60.0 | -11.0
CN(C(=O)c1c(Br)cnn1C)C12CC3CC(CC(C3)C1)C2 | 0.2 | 13.9 | 0.4 | 144.0* | 109.0 | 0.0
COc1cccc(OC)c1OCCCCN1CCCC1 | 0.2 | 66.3* | 2.9 | 104.0 | 111.0 | 3.0
CN(C)CCCN(C(=O)COc1ccccc1)c1nc2c(F)cccc2s1 | 0.4 | 11.8 | 2.5 | 109.0 | 124.0 | 0.0
Fc1ccc(-c2csc(=S)[nH]2)cc1 | -0.8 | 62.0* | -3.5 | 75.0 | 75.0 | -21.0
O=[N+]([O-])c1cccnc1N1CCC(c2cc(-c3ccc(Cl)cc3Cl)n[nH]2)CC1 | 0.5 | 65.2* | 6.2 | 105.0 | 110.0 | 4.0
COC(=O)C1CSc2[nH]c(=O)sc2C1c1ccc(OC)c(OC)c1 (configuration not stated) | 0.1 | 76.9* | -0.1 | 106.0 | 107.0 | 4.0
COc1cccc(Oc2cn[nH]c2-c2ccc(OCC(=O)NN)cc2O)c1 | . | . | . | 105.0 | 102.0 | 3.0
Cc1ccc2nc(N(CCN(C)C)C(=O)c3ccc4ccccc4c3)sc2c1 | . | . | . | 105.0 | 130.0 | 14.0
Cc1c(NC(=O)C(C)Sc2nc3ccccc3c(=O)n2CCO)c(=O)n(-c2ccccc2)n1C (configuration not stated) | 0.2 | -29.3 | 0.5 | 99.0 | 101.0 | 1.0
